Calls of active or inactive are those of the source. No cut-off for these calls is given here.
Columns and labels:
Rattus norvegicus [1] = organism: Rattus norvegicus; assay: Inhibition of testosterone-induced prostate weight increase in Sprague-Dawley rat by modified Hersherberger assay; assay type: functional, Prostate gland
In short: (§1)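 Rats castrated at three weeks old, then dosed orally by gavage once daily for five days in 30% (w/v) hydroxypropyl-β-cyclodextrin, together with testosterone propionate 0.1 mg/day (about 1.3 mg/kg) s.c. in sesame oil. At necropsy, ventral prostate wet weight was measured. Values are body-weight-adjusted means of three or four animals.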

Rattus norvegicus [2] = organism: Rattus norvegicus; assay: Reduction of testosterone-induced prostate weight increase in Sprague-Dawley rat by modified Hersherberger assay relative to control; assay type: functional, Prostate gland; design: concentration or dose not given beside the values; in short: as §1

Row | Structure (SMILES) | ID50 (Rattus norvegicus [1]) [mg/day] | Activity (Rattus norvegicus [2]) [%] | Activity (Rattus norvegicus [2]; Prostate gland)
1 | CC(C)(O)c1[nH]c2cc(C(F)(F)F)c(C#N)cc2c1Br | 0.8 | – | –
2 | CC(C)(O)c1[nH]c2cc(C(F)(F)F)c(C#N)cc2c1I | 1.1 | 81 | –
3 | CC(C)(O)c1[nH]c2cc(C(F)(F)F)c([N+](=O)[O-])cc2c1C#N | – | 56 | –
4 | CC(O)(c1cc2cc(C#N)c(C(F)(F)F)cc2[nH]1)C(F)(F)F (single isomer, unassigned; (-)) | 0.13 | 80 | –
5 | CSCC(C)(O)c1cc2cc([N+](=O)[O-])c(C(F)(F)F)cc2[nH]1 (stereo not given) | – | 66 | –
6 | CC(C)(O)c1[nH]c2cc(C(F)(F)F)c([N+](=O)[O-])cc2c1Cl | – | 81 | –
7 | CCC(C)(O)c1cc2cc([N+](=O)[O-])c(C(F)(F)F)cc2[nH]1 (stereo not given) | – | 63 | –
8 | CC(C)(O)c1[nH]c2cc(C(F)(F)F)c([N+](=O)[O-])cc2c1Br | – | 71 | –
9 | CC(O)(CO)c1cc2cc([N+](=O)[O-])c(C(F)(F)F)cc2[nH]1 (stereo not given) | – | 58 | –
10 | CC(O)c1cc2cc([N+](=O)[O-])c(C(F)(F)F)cc2[nH]1 (stereo not given) | – | – | inactive
11 | CC(C)(O)c1cc2cc([N+](=O)[O-])c(C(F)(F)F)cc2[nH]1 | – | 32 | –
12 | CC(O)(c1cc2cc(C#N)ccc2[nH]1)C(F)(F)F (stereo not given) | – | 55 | –
13 | CC(O)(CCl)c1cc2cc([N+](=O)[O-])c(C(F)(F)F)cc2[nH]1 (stereo not given) | – | 38 | –
14 | CC(O)(c1cc2cc(C#N)c(C(F)(F)F)cc2[nH]1)C(F)(F)F (stereo in doubt; 6i) | – | 82 | –
15 | Cc1c(C(C)(C)O)[nH]c2cc(C(F)(F)F)c([N+](=O)[O-])cc12 | – | 37 | –
16 | CC(O)(CS(=O)(=O)c1ccc(F)cc1)C(=O)Nc1ccc(C#N)c(C(F)(F)F)c1 (stereo not given) [BICALUTAMIDE] | 0.29 | 75 | –
17 | CC(O)(c1[nH]c2cc(C(F)(F)F)c(C#N)cc2c1I)C(F)(F)F (stereo not given) | – | 79 | –
18 | CC(O)(c1cc2cc([N+](=O)[O-])c(C(F)(F)F)cc2[nH]1)C(F)(F)F (stereo not given) | – | 78 | –
19 | Cc1c(C(C)(C)O)[nH]c2cc(C(F)(F)F)c(C#N)cc12 | – | 55 | –
20 | CC(C)(O)c1[nH]c2cc(C(F)(F)F)c([N+](=O)[O-])cc2c1I | – | 59 | –
21 | CC(C)(O)c1[nH]c2cc(C(F)(F)F)c(C#N)cc2c1Cl | >3 | – | –
22 | CC(O)(c1[nH]c2cc(C(F)(F)F)c(C#N)cc2c1Cl)C(F)(F)F (stereo not given) | – | 66 | –
23 | CC(O)(c1cc2cc(C#N)c(C(F)(F)F)cc2[nH]1)C(F)(F)F (single isomer, unassigned; (+)) | 0.43 | 76 | –
24 | CC(O)(c1cc2cc(Cl)c(C(F)(F)F)cc2[nH]1)C(F)(F)F (stereo not given) | – | 30 | –
25 | Cn1c(C(C)(O)C(F)(F)F)cc2cc(C#N)c(C(F)(F)F)cc21 (stereo not given) | – | 90 | –
26 | C=Cc1c(C(C)(C)O)[nH]c2cc(C(F)(F)F)c([N+](=O)[O-])cc12 | – | – | inactive

Source: ChEMBL document CHEMBL1146271, “The discovery of a potent orally efficacious indole androgen receptor antagonist through in vivo screening” (2007)
